Reference: ChEMBL document CHEMBL1148554, “Hydroxylated analogues of the orally active broad spectrum antifungal, Sch 51048 (1), and the discovery of posaconazole [Sch 56592; 2 or (S,S)-5]” (2006)
In brackets after ≈: the same amount, converted by molar mass.

Experiments:
Aspergillus = assay: Antifungal activity against Aspergillus species; format: functional
Method in brief: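 Geometric mean MIC across 37 Aspergillus strains: 17 A. fumigatus, 11 A. flavus, 5 A. niger and 4 A. terreus.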

Candida albicans = assay: Antifungal activity against Candida albicans; format: functional
Method in brief: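 Geometric mean MIC across 26–30 C. albicans strains.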

| Structure (SMILES) | MIC (Aspergillus) [µg/mL] | MIC (Candida albicans) [µg/mL] |
| --- | --- | --- |
| C[C@H]([C@@H](C)O)n1ncn(-c2ccc(N3CCN(c4ccc(OC[C@@H]5CO[C@@](Cn6cncn6)(c6ccc(F)cc6F)C5)cc4)CC3)cc2)c1=O | 0.09 (≈ 0.131 µM) | < 0.006 |
| CC[C@H]([C@@H](C)O)n1ncn(-c2ccc(N3CCN(c4ccc(OC[C@@H]5CO[C@@](Cn6cncn6)(c6ccc(F)cc6F)C5)cc4)CC3)cc2)c1=O | < 0.077 | 0.014 (≈ 0.02 µM) |
| C[C@H](O)[C@@H](C)n1ncn(-c2ccc(N3CCN(c4ccc(OC[C@@H]5CO[C@@](Cn6cncn6)(c6ccc(F)cc6F)C5)cc4)CC3)cc2)c1=O | 0.08 (≈ 0.116 µM) | 0.03 (≈ 0.0437 µM) |
| CC[C@H]([C@H](C)O)n1ncn(-c2ccc(N3CCN(c4ccc(OC[C@@H]5CO[C@@](Cn6cncn6)(c6ccc(F)cc6F)C5)cc4)CC3)cc2)c1=O | < 0.09 | 0.022 (≈ 0.0314 µM) |
| C[C@@H](O)[C@H](C)n1ncn(-c2ccc(N3CCN(c4ccc(OC[C@@H]5CO[C@@](Cn6cncn6)(c6ccc(F)cc6F)C5)cc4)CC3)cc2)c1=O | < 0.05 | < 0.007 |
| C[C@H](O)[C@H](C)n1ncn(-c2ccc(N3CCN(c4ccc(OC[C@@H]5CO[C@@](Cn6cncn6)(c6ccc(F)cc6F)C5)cc4)CC3)cc2)c1=O | 0.06 (≈ 0.0874 µM) | 0.02 (≈ 0.0291 µM) |
| CC[C@@H]([C@@H](C)O)n1ncn(-c2ccc(N3CCN(c4ccc(OC[C@@H]5CO[C@@](Cn6cncn6)(c6ccc(F)cc6F)C5)cc4)CC3)cc2)c1=O (mixture of isomers) | < 0.086 | 0.019 |
| CC[C@@H]([C@H](C)O)n1ncn(-c2ccc(N3CCN(c4ccc(OC[C@@H]5CO[C@@](Cn6cncn6)(c6ccc(F)cc6F)C5)cc4)CC3)cc2)c1=O [POSACONAZOLE] | < 0.048 | 0.018 (≈ 0.0257 µM) |
